Results: ChEMBL document CHEMBL3352534, “A prodrug strategy for the oral delivery of a poorly soluble HCV NS5B thumb pocket 1 polymerase inhibitor using self-emulsifying drug delivery systems (SEDDS)” (Bioorg Med Chem Lett, 2015)

How the values were obtained:
[1] = Prodrug solubility in capmul; assay type: ADME
[2] = Prodrug solubility in solutol; assay type: ADME
[3] = Prodrug solubility in Labrasol; assay type: ADME
[4] = Dissociation constant, pKa of the compound; assay type: physicochemical
Rattus norvegicus [5] = experiment: (§1) Cmax in rat plasma at 10 mg/kg, po using 10.6% PEG400, 5.4% Cremophor EL, 2.6% Labrasol, 1.4% Capmul MCM in water (80%) vehicle; assay type: ADME, organism-based; set-up: dose 10 mg/kg, route oral; settings: in vivo, BLD = below limit of detection
Procedure, shortened: (§2)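 Fasted rats were given a single 10 mg/kg oral dose, with n = 3 per dose and route. Plasma was extracted by solid-phase extraction. Analysis used HPLC with diode-array UV (200–400 nm, peak height at best S/N) or LC/MS. Calibration standards were made in blank plasma, with LOQ 7–14 ng/mL. Parameters came from noncompartmental analysis.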

Rattus norvegicus [6] = experiment: (§3) AUC in rat plasma at 10 mg/kg, po using 10.6% PEG400, 5.4% Cremophor EL, 2.6% Labrasol, 1.4% Capmul MCM in water (80%) vehicle; assay type: ADME, organism-based; set-up: dose 10 mg/kg, route oral; settings: in vivo, BLD = below limit of detection; procedure, shortened: as §2
Rattus norvegicus [7] = experiment: Cmax in rat plasma assessed as (E)-3-(4-(1-(2-(5-chloropyrimidin-2-yl)-3-cyclopentyl-1-methyl-1H-indole-6-carboxamido)cyclobutanecarboxamido)-2-ethoxyphenyl)acrylic acid at 10 mg/kg, po using 10.6% PEG400, 5.4% Cremophor EL, 2.6% Labrasol, 1.4% Capmul MCM in water (80%) vehicle; assay type: ADME, organism-based; set-up: dose 10 mg/kg, route oral; settings: in vivo; procedure, shortened: as §2
Rattus norvegicus [8] = experiment: AUC in rat plasma assessed as (E)-3-(4-(1-(2-(5-chloropyrimidin-2-yl)-3-cyclopentyl-1-methyl-1H-indole-6-carboxamido)cyclobutanecarboxamido)-2-ethoxyphenyl)acrylic acid at 10 mg/kg, po using 10.6% PEG400, 5.4% Cremophor EL, 2.6% Labrasol, 1.4% Capmul MCM in water (80%) vehicle; assay type: ADME, organism-based; set-up: dose 10 mg/kg, route oral; settings: in vivo; procedure, shortened: as §2
Rattus norvegicus [9] = experiment: Oral bioavailability in rat assessed as (E)-3-(4-(1-(2-(5-chloropyrimidin-2-yl)-3-cyclopentyl-1-methyl-1H-indole-6-carboxamido)cyclobutanecarboxamido)-2-ethoxyphenyl)acrylic acid at 10 mg/kg using 10.6% PEG400, 5.4% Cremophor EL, 2.6% Labrasol, 1.4% Capmul MCM in water (80%) vehicle; assay type: ADME, organism-based; settings: in vivo
Rhesus monkey [10] = experiment: Oral bioavailability in monkey assessed as (E)-3-(4-(1-(2-(5-chloropyrimidin-2-yl)-3-cyclopentyl-1-methyl-1H-indole-6-carboxamido)cyclobutanecarboxamido)-2-ethoxyphenyl)acrylic acid at 10 mg/kg using 10.6% PEG400, 5.4% Cremophor EL, 2.6% Labrasol, 1.4% Capmul MCM in water (80%) vehicle; assay type: ADME, organism-based, Macaca mulatta; settings: in vivo
Canis familiaris [11] = experiment: Oral bioavailability in dog assessed as (E)-3-(4-(1-(2-(5-chloropyrimidin-2-yl)-3-cyclopentyl-1-methyl-1H-indole-6-carboxamido)cyclobutanecarboxamido)-2-ethoxyphenyl)acrylic acid at 10 mg/kg using 10.6% PEG400, 5.4% Cremophor EL, 2.6% Labrasol, 1.4% Capmul MCM in water (80%) vehicle; assay type: ADME, organism-based, Canis lupus familiaris; settings: in vivo
[12] = AUC in dog at 10 mg/kg, po using 10.6% PEG400, 5.4% Cremophor EL, 2.6% Labrasol, 1.4% Capmul MCM in water (80%) vehicle; assay type: ADME, organism-based, Canis lupus familiaris; set-up: dose 10 mg/kg, route oral; settings: plasma
Plasma [13] = experiment: Prodrug conversion in rat plasma assessed as half life; assay type: ADME, cell-free
Procedure, shortened: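 Rat plasma (from centrifuged whole blood) was incubated with 2 µM compound at 37 °C. Samples were quenched 1:3 with acetonitrile/methanol 1:1, centrifuged and analysed by HPLC-PDA. Half-life was taken as 0.693/first-order rate of loss of the starting compound.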

[14] = Prodrug solubility in PEG400; assay type: ADME
[15] = as §1; assay type: ADME, organism-based; set-up: dose 10 mg/kg, route oral; settings: plasma; procedure, shortened: as §2
Rattus norvegicus [16] = experiment: AUC in rat assessed as (E)-3-(4-(1-(2-(5-chloropyrimidin-2-yl)-3-cyclopentyl-1-methyl-1H-indole-6-carboxamido)cyclobutanecarboxamido)-2-ethoxyphenyl)acrylic acid at 2 mg/kg, iv; assay type: ADME, organism-based, Plasma; set-up: dose 2 mg/kg, route intravenous; settings: in vivo
Procedure, shortened: (§4)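 Overnight-fasted rats received 2 mg/kg IV in 70% PEG400:30% water, n = 3. Plasma parent drug was quantified after solid-phase extraction by HPLC-UV or LC/MS against blank-plasma calibration standards (LOQ 7–14 ng/mL). Noncompartmental analysis gave the PK parameters.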

Rattus norvegicus [17] = experiment: Mean residence time in rat assessed as (E)-3-(4-(1-(2-(5-chloropyrimidin-2-yl)-3-cyclopentyl-1-methyl-1H-indole-6-carboxamido)cyclobutanecarboxamido)-2-ethoxyphenyl)acrylic acid at 2 mg/kg, iv; assay type: ADME, organism-based; set-up: dose 2 mg/kg, route intravenous; settings: in vivo; procedure, shortened: as §4
Rattus norvegicus [18] = experiment: Half life in rat assessed as (E)-3-(4-(1-(2-(5-chloropyrimidin-2-yl)-3-cyclopentyl-1-methyl-1H-indole-6-carboxamido)cyclobutanecarboxamido)-2-ethoxyphenyl)acrylic acid at 2 mg/kg, iv; assay type: ADME, organism-based; set-up: dose 2 mg/kg, route intravenous; settings: in vivo; procedure, shortened: as §4
Rattus norvegicus [19] = experiment: Volume of distribution at steady state in rat assessed as (E)-3-(4-(1-(2-(5-chloropyrimidin-2-yl)-3-cyclopentyl-1-methyl-1H-indole-6-carboxamido)cyclobutanecarboxamido)-2-ethoxyphenyl)acrylic acid at 2 mg/kg, iv; assay type: ADME, organism-based; set-up: dose 2 mg/kg, route intravenous; settings: in vivo; procedure, shortened: as §4
Rhesus monkey [20] = experiment: AUC in monkey assessed as (E)-3-(4-(1-(2-(5-chloropyrimidin-2-yl)-3-cyclopentyl-1-methyl-1H-indole-6-carboxamido)cyclobutanecarboxamido)-2-ethoxyphenyl)acrylic acid at 10 mg/kg using 10.6% PEG400, 5.4% Cremophor EL, 2.6% Labrasol, 1.4% Capmul MCM in water (80%) vehicle; assay type: ADME, organism-based, Macaca mulatta, Plasma; set-up: dose 10 mg/kg; settings: in vivo
Canis familiaris [21] = experiment: AUC in dog assessed as (E)-3-(4-(1-(2-(5-chloropyrimidin-2-yl)-3-cyclopentyl-1-methyl-1H-indole-6-carboxamido)cyclobutanecarboxamido)-2-ethoxyphenyl)acrylic acid at 10 mg/kg using 10.6% PEG400, 5.4% Cremophor EL, 2.6% Labrasol, 1.4% Capmul MCM in water (80%) vehicle; assay type: ADME, organism-based, Canis lupus familiaris, Plasma; set-up: dose 10 mg/kg; settings: in vivo
Liver microsome [22] = experiment: Prodrug conversion in rat liver microsomes assessed as half life
Liver microsome [23] = experiment: Prodrug conversion in human liver microsomes assessed as half life
Plasma [24] = experiment: Prodrug conversion in human plasma assessed as half life
[25] = Prodrug conversion in simulated gastric fluid assessed as half life; assay type: ADME; settings: simulated gi fluid
Procedure, shortened: (§5)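 Incubations used 2 µM compound at 37 °C in either SGF (0.2% NaCl/HCl, pH 1.2, pepsin 3.2 mg/mL) or SIF (KH2PO4/NaOH, pH 7.5, pancreatin 10 mg/mL). Samples were quenched 1:2 with acetonitrile/methanol 1:1 and analysed by HPLC. t1/2 = 0.693/first-order disappearance rate.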

Intestine = experiment: Prodrug conversion in rat intestinal microsomes assessed as half life
[26] = Prodrug conversion in simulated intestinal fluid assessed as half life; assay type: ADME; settings: simulated gi fluid; procedure, shortened: as §5
[27] = Prodrug conversion in human intestinal microsomes assessed as half life
[28] = as §3; assay type: ADME, organism-based; set-up: dose 10 mg/kg, route oral; settings: plasma; procedure, shortened: as §2

Row | SMILES | solubility [1] [mg/mL] | solubility [2] [mg/mL] | solubility [3] [mg/mL] | pKa [4] | Cmax (Rattus norvegicus [5]) | AUC (Rattus norvegicus [6]) | Cmax (Rattus norvegicus [7]) [nM] | AUC (Rattus norvegicus [8]) [µM·h] | t1/2 (Plasma [13]) [h] | Cmax [15] [nM] | t1/2 (Liver microsome [22]) [h] | t1/2 (Liver microsome [23]) [h] | t1/2 (Plasma [24]) [h] | t1/2 [25] [h] | t1/2 (Intestine) [h] | t1/2 [26] [h] | t1/2 [27] [h] | further results
1 | CCOc1cc(NC(=O)C2(NC(=O)c3ccc4c(C5CCCC5)c(-c5ncc(Cl)cn5)n(C)c4c3)CCC2)ccc1/C=C/C(=O)OCCN1CCCC1 | < 60 | < 100 | < 60 | 7.7 | BLD | BLD | 1100 | 6.5 | – | – | – | – | – | – | – | – | – | –
2 | CCOc1cc(NC(=O)C2(NC(=O)c3ccc4c(C5CCCC5)c(-c5ncc(Cl)cn5)n(C)c4c3)CCC2)ccc1/C=C/C(=O)OCC(=O)N(C)C | > 100 | > 200 | > 200 | – | – | BLD | 9200 | 38.5 | 1.43 | 20 | – | – | – | – | – | – | – | F (Rattus norvegicus [9]): 38%; F (Rhesus monkey [10]): 35%; F (Canis familiaris [11]): 4%; AUC [12]: 0.69 µM·h; solubility [14]: > 200 mg/mL; AUC (Rattus norvegicus [16]): 10.5 µM·h; MRT (Rattus norvegicus [17]): 2.8 h; t1/2 (Rattus norvegicus [18]): 2.1 h; Vdss (Rattus norvegicus [19]): 0.73 L/kg; AUC (Rhesus monkey [20]): 26 µM·h; AUC (Canis familiaris [21]): 11.5 µM·h
3 | CCOc1cc(NC(=O)C2(NC(=O)c3ccc4c(C5CCCC5)c(-c5ncc(Cl)cn5)n(C)c4c3)CCC2)ccc1/C=C/C(=O)OCCN1CCN(C)CC1 | – | < 100 | < 100 | 7.7 | BLD | BLD | 1200 | 7.9 | – | – | 0.217 | 1.85 | – | – | – | – | – | –
4 | CCOc1cc(NC(=O)C2(NC(=O)c3ccc4c(C5CCCC5)c(-c5ncc(Cl)cn5)n(C)c4c3)CCC2)ccc1/C=C/C(=O)OCCN1CCOCC1 | < 30 | < 60 | < 60 | 5.7 | – | – | 7200 | 35.2 | 1.6 | 70 | 0.583 | 0.917 | > 5 | 0.333 | 3.5 | 4.28 | 15.2 | AUC [28]: 0.2 µM·h
5 | CCOc1cc(NC(=O)C2(NC(=O)c3ccc4c(C5CCCC5)c(-c5ncc(Cl)cn5)n(C)c4c3)CCC2)ccc1/C=C/C(=O)OCC(=O)N1CCOCC1 | < 15 | < 15 | < 30 | – | BLD | BLD | 4000 | 19.3 | 1.83 | – | 0.733 | 0.8 | > 5 | 0.85 | 1.27 | 3.17 | 3.42 | –
